Test results as given in publication PMC7357868 (ACS chemical biology, 2019).

Key:
[1] = target: T1, hpol η binding to primer-template DNA (Homo sapiens, UniProt Q9Y253); test: Fluorescence anisotropy DNA binding assay; settings: inhibitor concentration near the IC50 for pol activity; 2 nM FAM-labeled p/t-DNA
T1 sequence (Q9Y253 1-437): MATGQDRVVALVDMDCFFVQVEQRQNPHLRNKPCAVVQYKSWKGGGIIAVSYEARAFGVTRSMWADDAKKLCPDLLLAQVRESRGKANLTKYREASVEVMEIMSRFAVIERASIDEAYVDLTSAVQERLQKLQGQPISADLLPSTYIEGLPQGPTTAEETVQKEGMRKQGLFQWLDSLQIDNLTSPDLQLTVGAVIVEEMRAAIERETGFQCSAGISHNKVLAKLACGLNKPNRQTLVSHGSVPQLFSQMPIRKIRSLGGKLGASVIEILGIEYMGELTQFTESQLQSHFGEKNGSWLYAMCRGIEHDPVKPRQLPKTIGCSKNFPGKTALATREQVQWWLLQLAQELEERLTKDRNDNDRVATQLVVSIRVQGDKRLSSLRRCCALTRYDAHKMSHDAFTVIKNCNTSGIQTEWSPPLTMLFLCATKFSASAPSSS

hpol κ [2] = target: T2, hpol κ (Homo sapiens, UniProt Q9UBT6); test: HPG chemical footprinting with LC-MS; settings: 10 μM hpol κ, IAG-10 20 and 100 μM, 500 μM HPG
T2 sequence (Q9UBT6 19-526): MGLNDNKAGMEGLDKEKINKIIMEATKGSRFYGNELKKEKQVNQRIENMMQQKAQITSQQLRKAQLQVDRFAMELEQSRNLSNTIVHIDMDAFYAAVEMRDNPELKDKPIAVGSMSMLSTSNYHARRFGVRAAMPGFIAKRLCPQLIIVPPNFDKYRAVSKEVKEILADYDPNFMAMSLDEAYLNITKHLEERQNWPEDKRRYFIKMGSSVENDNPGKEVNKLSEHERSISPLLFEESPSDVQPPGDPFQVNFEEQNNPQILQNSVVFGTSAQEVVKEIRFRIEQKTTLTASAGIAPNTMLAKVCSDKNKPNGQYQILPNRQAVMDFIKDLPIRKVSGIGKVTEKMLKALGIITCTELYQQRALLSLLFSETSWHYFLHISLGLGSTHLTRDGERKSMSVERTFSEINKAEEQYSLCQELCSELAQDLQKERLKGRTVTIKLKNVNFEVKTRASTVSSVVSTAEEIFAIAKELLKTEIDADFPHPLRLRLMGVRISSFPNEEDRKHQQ

hpol κ [3] = target: T2, hpol κ; test: Gel-based primer extension assay; format: biochemical; settings: 10 μM IAG-10, 1 nM hpol κ
[4] = system: hpol κ-deficient HAP-1 cells; test: Alkaline comet assay; format: cell-based, human
Outline: (§1)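 100 000 HAP-1 cells per well, test compound 0.5 μM alone or with alkylating agent (100 μM), 1 h; DMSO control. Cells embedded in low-melting agarose (200–300 per well), lysed 1 h, alkaline unwinding (200 mM NaOH, 1 mM EDTA) 20 min RT, electrophoresis 21 V, 30 min, 4 °C, SYBR Gold stain. Read-out is % DNA in tail per cell; ≥20 cells per replicate, three biological replicates, mean ±SD.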

[5] = system: hpol κ-deficient HAP-1 cells; test: Clonogenic survival assay; format: cell-based, human
hpol λ = target: T3, hpol λ (Homo sapiens, UniProt Q9UGP5); test: TAMRA strand-displacement selectivity assay, X-family pol; format: biochemical; settings: 10 μM IAG-10, 10 nM hpol λ
T3 sequence (Q9UGP5 251-575 limits assumed): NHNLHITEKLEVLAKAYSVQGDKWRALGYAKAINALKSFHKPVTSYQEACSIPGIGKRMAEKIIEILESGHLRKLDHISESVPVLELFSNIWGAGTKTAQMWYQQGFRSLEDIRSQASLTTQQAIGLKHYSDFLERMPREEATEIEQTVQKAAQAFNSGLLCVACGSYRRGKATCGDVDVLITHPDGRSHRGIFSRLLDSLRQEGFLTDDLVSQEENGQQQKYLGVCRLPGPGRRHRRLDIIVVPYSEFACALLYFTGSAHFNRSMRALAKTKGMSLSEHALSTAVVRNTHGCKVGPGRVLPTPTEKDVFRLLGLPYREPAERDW

hpol κ [6] = target: T2, hpol κ; test: Steady-state kinetic analysis of dTTP insertion; format: biochemical; settings: 0.5 nM hpol κ, 25 nM DNA, varying inhibitor concentration
hpol ι = target: T4, hpol ι (Homo sapiens, UniProt Q9UNA4); test: Gel-based primer extension assay; format: biochemical; settings: 10 μM IAG-10, 10 nM hpol ι
T4 sequence (Q9UNA4 1-446): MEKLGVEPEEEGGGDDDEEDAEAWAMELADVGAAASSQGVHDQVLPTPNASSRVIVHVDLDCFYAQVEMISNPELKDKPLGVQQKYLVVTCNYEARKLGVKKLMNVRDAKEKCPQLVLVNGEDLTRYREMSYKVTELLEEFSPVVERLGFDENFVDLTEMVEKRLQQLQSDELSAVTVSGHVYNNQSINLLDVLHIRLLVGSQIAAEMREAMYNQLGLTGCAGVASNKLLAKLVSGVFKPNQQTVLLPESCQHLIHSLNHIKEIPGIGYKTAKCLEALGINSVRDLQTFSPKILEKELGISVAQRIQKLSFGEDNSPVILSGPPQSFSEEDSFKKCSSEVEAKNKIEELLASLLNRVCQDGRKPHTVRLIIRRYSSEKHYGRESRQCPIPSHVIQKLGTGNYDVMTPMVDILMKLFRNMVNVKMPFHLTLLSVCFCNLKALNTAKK

hpol κ [7] = target: T2, hpol κ; test: TAMRA strand-displacement fluorescence assay of DNA polymerase activity; format: biochemical
[8] = system: hpol κ-proficient HAP-1 cells; test: Alkaline comet assay; format: cell-based, human
Outline: as §1

[9] = 100 μM TMZ + 0.5 μM IAG-10, compared with TMZ alone

Structure (SMILES): Cl.[H]/N=C(\N)NN=Cc1cn(C(=O)c2cccc3ccccc23)c2ccc(Cl)cc12 [IAG-10, (E)-2-((1-(1-naphthoyl)-5-chloro-1H-indol-3-yl)-methylene)hydrazine-1-carboximidamide hydrochloride]
- increase in the Kd,DNA [1]: 20–30%
- change in the fraction of HPG-modified peptides containing Arg48 (hpol κ [2]): large increase
- decrease in the fraction of HPG-modified peptides (Arg145, Arg149, Arg505) (hpol κ [2]): > 50%
- polymerase activity in presence of compound (hpol κ [3]): only hpol κ was inhibited
- DNA damage (% DNA in tail) over control ([4]; 0.5 μM IAG-10 alone, 1 h): did not increase DNA damage over control
- DNA damage (% DNA in tail) [4, 9]: did not increase further
- colony formation ([5]; 0.5 μM IAG-10 alone): does not impair colony formation
- colony forming ability, cotreatment over TMZ alone ([5]; TMZ + 0.5 μM IAG-10): did not show any significant reduction
- polymerase activity in presence of compound (hpol λ): only hpol κ activity was inhibited
- effect on turnover number (kcat) (hpol κ [6]): sharp decrease
- polymerase activity in presence of compound (hpol ι): only hpol κ was inhibited
- polymerase activity in presence of compound (hpol κ [7]; 10 μM IAG-10, 25 nM hpol κ): only hpol κ activity was inhibited
- inhibition of enzyme activity in the initial screen (hpol κ [7]; 40 μM compound, 1 nM hpol κ, 50 nM DNA, relative to DMSO control): greatest inhibitory action
- IC50 (hpol κ [7]; IC50, 0.1 nM hpol κ, 0.5 nM DNA, 95% CI in parentheses): 0.72 µM
- IC50 (hpol κ [7]; IC50, 0.2 nM hpol κ, 1 nM DNA, 95% CI in parentheses): 1.1 µM
- IC50 (hpol κ [7]; IC50, 0.2 nM hpol κ, 2.5 nM DNA, 95% CI in parentheses): 1.4 µM
- IC50 (hpol κ [7]; IC50, 0.5 nM hpol κ, 10 nM DNA, 95% CI in parentheses): 8.9 µM
- IC50 (hpol κ [7]; IC50, 1 nM hpol κ, 25 nM DNA, 95% CI in parentheses): 8.9 µM
- IC50 (hpol κ [7]; IC50, 1 nM hpol κ, 50 nM DNA, 100 μM dTTP, 1 mM MgCl2, 25 °C, mean n = 3): 7.2 µM
- specificity for hpol κ over η (hpol κ [7]; initial reaction conditions (higher enzyme and DNA)): ~ 2 fold
- specificity for hpol κ over η (hpol κ [7]; lower concentrations of enzyme and DNA): ~ 30 fold
- DNA damage (% DNA in tail) compared to control ([8]; 0.5 μM IAG-10 alone, 1 h): approximately twofold
- DNA damage (% DNA in tail) [8, 9]: increased even further
